Measurements as given in ChEMBL document CHEMBL1151774, “Synthesis and biological evaluation of new N-linked 5-triazolylmethyl oxazolidinones” (Eur J Med Chem, 2008).
Converted amounts (≈) assume the structure as drawn.

Tests used:
Staphylococcus aureus [1] = test: Antimicrobial activity against Staphylococcus aureus ATCC 29213 after 16 to 18 hrs by agar dilution method; format: functional
Streptococcus pneumoniae = test: Antimicrobial activity against sStreptococcus pneumoniae after 16 to 18 hrs by agar dilution method; format: functional
Staphylococcus aureus [2] = test: Antimicrobial activity against methicillin-resistant Staphylococcus aureus after 16 to 18 hrs by agar dilution method; format: functional
Enterococcus faecalis = test: Antimicrobial activity against Enterococcus faecalis after 16 to 18 hrs by agar dilution method; format: functional
Staphylococcus aureus [3] = test: Antimicrobial activity against methicillin-susceptible Staphylococcus aureus after 16 to 18 hrs by agar dilution method; format: functional
[4] = Oral bioavailability in Sprague-Dawley rat at 10 mg/kg; format: ADME, organism-based; details: in vivo
Summary of the method: (§1)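 Single dose given orally (10 or 50 mg/kg) or intravenously (10 mg/kg). Serial 300 µL blood samples were taken from the retrobulbar vein. Plasma was quantified by LC-MS. Parameters came from mean plasma concentration by non-compartmental analysis. F is absolute oral bioavailability, assuming linear pharmacokinetics.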

[5] = Elimination half life in Sprague-Dawley rat at 10 mg/kg, po; format: ADME, organism-based; parameters: dose 10 mg/kg, route oral; details: in vivo, read-out: beta t1/2 (converted); summary of the method: as §1
[6] = Elimination half life in Sprague-Dawley rat at 10 mg/kg, iv; format: ADME, organism-based; parameters: dose 10 mg/kg, route intravenous; details: in vivo, read-out: beta t1/2 (converted); summary of the method: as §1
[7] = Tmax in Sprague-Dawley rat at 10 mg/kg, po; format: ADME, organism-based; parameters: dose 10 mg/kg, route oral; details: in vivo; summary of the method: as §1
[8] = (§2) AUC (0 to infinity) in Sprague-Dawley rat at 10 mg/kg, po; format: ADME, organism-based, Plasma; parameters: time infinity, dose 10 mg/kg, route oral; details: Sprague-Dawley, plasma; summary of the method: as §1
[9] = (§3) AUC (0 to infinity) in Sprague-Dawley rat at 50 mg/kg, po; format: ADME, organism-based, Plasma; parameters: time infinity, dose 50 mg/kg, route oral; details: Sprague-Dawley, plasma; summary of the method: as §1
Staphylococcus aureus [10] = test: Antimicrobial activity against methicillin-resistant Staphylococcus aureus 05-2 infected in po dosed KunMing SPF mouse; format: functional
Summary of the method: (§4)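 Mice given a lethal systemic infection by intraperitoneal injection of the MLD inoculum of MRSA 05-2. Compound dosed orally or by i.v. injection in 0.9% NaCl immediately and 4 h post-infection. ED50 (dose curing 50% of infected mice) calculated by the Bliss method on day 7 post-infection, with 95% confidence ranges.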

Staphylococcus aureus [11] = test: Antimicrobial activity against methicillin-resistant Staphylococcus aureus 05-2 infected in iv dosed KunMing SPF mouse; format: functional; summary of the method: as §4
[12] = Cmax in Sprague-Dawley rat at 10 mg/kg, po; format: ADME, organism-based; parameters: dose 10 mg/kg, route oral; details: in vivo; summary of the method: as §1
[13] = Tmax in Sprague-Dawley rat at 50 mg/kg, po; format: ADME, organism-based; parameters: dose 50 mg/kg, route oral; details: in vivo; summary of the method: as §1
[14] = Clearance in Sprague-Dawley rat at 10 mg/kg, iv; format: ADME, organism-based; parameters: dose 10 mg/kg, route intravenous; details: in vivo; summary of the method: as §1
[15] = Clearance in Sprague-Dawley rat at 50 mg/kg, po; format: ADME, organism-based; parameters: dose 50 mg/kg, route oral; details: in vivo; summary of the method: as §1
[16] = AUC (0 to infinity) in Sprague-Dawley rat at 10 mg/kg, iv; format: ADME, organism-based; parameters: time infinity, dose 10 mg/kg, route intravenous; details: plasma; summary of the method: as §1
[17] = Elimination half life in Sprague-Dawley rat at 50 mg/kg, po; format: ADME, organism-based; parameters: dose 50 mg/kg, route oral; details: in vivo, read-out: beta t1/2 (converted); summary of the method: as §1
[18] = Clearance in Sprague-Dawley rat at 10 mg/kg, po; format: ADME, organism-based; parameters: dose 10 mg/kg, route oral; details: in vivo; summary of the method: as §1
[19] = Cmax in Sprague-Dawley rat at 50 mg/kg, po; format: ADME, organism-based; parameters: dose 50 mg/kg, route oral; details: in vivo; summary of the method: as §1
Rattus norvegicus [20] = test: as §2; format: ADME, organism-based, Plasma; parameters: time infinity, dose 10 mg/kg, route oral; details: in vivo; summary of the method: as §1
Rattus norvegicus [21] = test: as §3; format: ADME, organism-based, Plasma; parameters: time infinity, dose 50 mg/kg, route oral; details: in vivo; summary of the method: as §1
Staphylococcus aureus [22] = test: Antimicrobial activity against methicillin-resistant Staphylococcus aureus 05-2 infected in sc dosed KunMing SPF mouse; format: functional

Row | Structure (SMILES) | MIC (Staphylococcus aureus [1]) | MIC (Streptococcus pneumoniae) | MIC (Staphylococcus aureus [2]) | MIC (Enterococcus faecalis) | MIC (Staphylococcus aureus [3]) | other results
1 | O=Cc1ccc(CN2CCN(c3ccc(N4C[C@H](Cn5ccnn5)OC4=O)cc3F)CC2)cc1 | 0.008 µg/mL (≈ 0.0172 µM) | 1 µg/mL (≈ 2.15 µM) | 0.25 µg/mL (≈ 0.538 µM) | 2 µg/mL (≈ 4.31 µM) | 1 µg/mL (≈ 2.15 µM) | –
2 | O=C1O[C@@H](Cn2ccnn2)CN1c1ccc(N2CCN(Cc3ccoc3)CC2)c(F)c1 | 0.008 µg/mL (≈ 0.0188 µM) | 0.03 µg/mL (≈ 0.0703 µM) | 0.03 µg/mL (≈ 0.0703 µM) | 0.5 µg/mL (≈ 1.17 µM) | 0.008 µg/mL (≈ 0.0188 µM) | bioavailability [4]: 62.7%; half-life [5]: 2.76 h; half-life [6]: 2.95 h; Tmax [7]: 0.88 h; AUC(0-inf) [8]: 16400 ng·h/mL; AUC(0-inf) [9]: 85800 ng·h/mL; ED50 (Staphylococcus aureus [10]): 7.47 mg/kg; ED50 (Staphylococcus aureus [11]): 6.99 mg/kg; Cmax [12]: 3040 ng/mL; Tmax [13]: 1.9 h; clearance [14]: 6.98 mL/min/kg; CL/F [15]: 8.86 mL/min/kg; AUC(0-inf) [16]: 26200 ng·h/mL; half-life [17]: 8.6 h; CL/F [18]: 10.5 mL/min/kg; Cmax [19]: 10700 ng/mL
3 | O=C1O[C@@H](Cn2ccnn2)CN1c1ccc(N2CCN(Cc3ccccc3[N+](=O)[O-])CC2)c(F)c1 | 0.125 µg/mL (≈ 0.26 µM) | 1 µg/mL (≈ 2.08 µM) | 1 µg/mL (≈ 2.08 µM) | > 2 µg/mL | 0.125 µg/mL (≈ 0.26 µM) | –
4 | Cc1ccsc1CN1CCN(c2ccc(N3C[C@H](Cn4ccnn4)OC3=O)cc2F)CC1 | 1 µg/mL (≈ 2.19 µM) | 4 µg/mL (≈ 8.76 µM) | 4 µg/mL (≈ 8.76 µM) | 4 µg/mL (≈ 8.76 µM) | 1 µg/mL (≈ 2.19 µM) | –
5 | Cc1ccc(CN2CCN(c3ccc(N4C[C@H](Cn5ccnn5)OC4=O)cc3F)CC2)o1 | 0.125 µg/mL (≈ 0.284 µM) | 2 µg/mL (≈ 4.54 µM) | 1 µg/mL (≈ 2.27 µM) | 2 µg/mL (≈ 4.54 µM) | 0.125 µg/mL (≈ 0.284 µM) | –
6 | O=C1O[C@@H](Cn2ccnn2)CN1c1ccc(N2CCN(Cc3ccc([N+](=O)[O-])o3)CC2)c(F)c1 | 0.06 µg/mL (≈ 0.127 µM) | 0.03 µg/mL (≈ 0.0636 µM) | 0.06 µg/mL (≈ 0.127 µM) | 0.25 µg/mL (≈ 0.53 µM) | 0.06 µg/mL (≈ 0.127 µM) | bioavailability [4]: 103%; half-life [5]: 1.51 h; half-life [6]: 1.18 h; Tmax [7]: 0.25 h; AUC (Rattus norvegicus [20]): 19400 ng·h/mL; AUC (Rattus norvegicus [21]): 139000 ng·h/mL; Cmax [12]: 5440 ng/mL; Tmax [13]: 0.5 h; clearance [14]: 16.2 mL/min/kg; AUC(0-inf) [16]: 18900 ng·h/mL; half-life [17]: 1.66 h; Cmax [19]: 16900 ng/mL
7 | O=C1O[C@@H](Cn2ccnn2)CN1c1ccc(N2CCN(Cc3cccc([N+](=O)[O-])c3)CC2)c(F)c1 | 0.03 µg/mL (≈ 0.0623 µM) | 0.5 µg/mL (≈ 1.04 µM) | 0.5 µg/mL (≈ 1.04 µM) | 0.5 µg/mL (≈ 1.04 µM) | 0.06 µg/mL (≈ 0.125 µM) | bioavailability [4]: 61.5%; half-life [5]: 2.36 h; half-life [6]: 2.95 h; Tmax [7]: 1.4 h; AUC(0-inf) [8]: 16100 ng·h/mL; AUC(0-inf) [9]: 74500 ng·h/mL; ED50 (Staphylococcus aureus [10]): 7.87 mg/kg; ED50 (Staphylococcus aureus [11]): 11.2 mg/kg; Cmax [12]: 3240 ng/mL; Tmax [13]: 2.3 h; clearance [14]: 6.98 mL/min/kg; CL/F [15]: 11.3 mL/min/kg; AUC(0-inf) [16]: 26200 ng·h/mL; half-life [17]: 5.34 h; CL/F [18]: 11.7 mL/min/kg; Cmax [19]: 10800 ng/mL
8 | O=C1O[C@@H](Cn2ccnn2)CN1c1ccc(N2CCN(Cc3cccs3)CC2)c(F)c1 | 0.06 µg/mL (≈ 0.136 µM) | 0.06 µg/mL (≈ 0.136 µM) | 0.06 µg/mL (≈ 0.136 µM) | 2 µg/mL (≈ 4.52 µM) | 0.06 µg/mL (≈ 0.136 µM) | –
9 | Nc1ccccc1CN1CCN(c2ccc(N3C[C@H](Cn4ccnn4)OC3=O)cc2F)CC1 | 0.125 µg/mL (≈ 0.277 µM) | 0.5 µg/mL (≈ 1.11 µM) | 0.5 µg/mL (≈ 1.11 µM) | 1 µg/mL (≈ 2.21 µM) | 0.125 µg/mL (≈ 0.277 µM) | –
10 | O=C1O[C@@H](Cn2ccnn2)CN1c1ccc(N2CCN(Cc3ccc([N+](=O)[O-])cc3)CC2)c(F)c1 | 0.5 µg/mL (≈ 1.04 µM) | 4 µg/mL (≈ 8.31 µM) | > 8 µg/mL | 8 µg/mL (≈ 16.6 µM) | 0.5 µg/mL (≈ 1.04 µM) | –
11 | CN[C@H](CC(C)C)C(=O)N[C@H]1C(=O)N[C@@H](CC(N)=O)C(=O)N[C@H]2C(=O)N[C@H]3C(=O)N[C@H](C(=O)N[C@H](C(=O)O)c4cc(O)cc(O)c4-c4cc3ccc4O)[C@H](O)c3ccc(c(Cl)c3)Oc3cc2cc(c3O[C@@H]2O[C@H](CO)[C@@H](O)[C@H](O)[C@H]2O[C@H]2C[C@](C)(N)[C@H](O)[C@H](C)O2)Oc2ccc(cc2Cl)[C@H]1O [VANCOMYCIN] | 0.125 µg/mL (≈ 0.0863 µM) | 1 µg/mL (≈ 0.69 µM) | – | 1 µg/mL (≈ 0.69 µM) | 0.125 µg/mL (≈ 0.0863 µM) | ED50 (Staphylococcus aureus [11]): 6.54 mg/kg; ED50 (Staphylococcus aureus [22]): 6 mg/kg
